# Laboratory results taken from ChEMBL document CHEMBL4513216, “Probing the Open Global Health Chemical Diversity Library for Multistage-Active Starting Points for Next-Generation Antimalarials” (ACS Infect Dis, 2020).
# Test: Toxicity liver stage against HepG2, at 10uM
# Assay type: cell-based
# Set-up: test concentration 10 uM, cell line HepG2-A16-CD81EGFP
# Details: human, HepG2-A16-CD81EGFP cells; read-out: INHIBITION
# Outline: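 Uninfected HepG2-A16-CD81EGFP cells, 3 × 10^3 per well, 1536-well, plated on prespotted compound at 10 μM final, parasite-free screening media added to match infected plates; puromycin 10 μM positive, DMSO 0.5% negative; run in parallel with 48 h PbLuc assay at 37 °C, 5% CO2; viability by CellTiter-Glo luminescence, normalized to controls.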
row,Structure (SMILES),cytotoxicity at 10 µM
1,COCCN1C(=O)CO[C@H]2CN(Cc3ccccc3OC)C[C@H]21,-1.52%
2,O=C1NC[C@H]2CN(Cc3ccccn3)CCN12,-2.4%
3,CNC(=O)c1csc(-c2cccnc2)n1,3.19%
4,O=C(COc1coc(CN2CCCCC2)cc1=O)Nc1cccc(Cl)c1,-1.89%
5,N#Cc1cccc(C(=O)N2CCn3c(Cn4cncn4)cnc3C2)c1,7.42%
6,Cc1nn(C)c2c(N(C)Cc3cccs3)nc(C3CC3)nc12,-126%
7,Cc1cccc2c1cnn2CCCNC(=O)c1cnn(C)c1,6.75%
8,COc1ccc2nc(C3CC3)cc(C(=O)NCCc3nnc[nH]3)c2c1,0.867%
9,CCCNc1nc(CS(=O)(=O)c2ccccc2)cs1,0.939%
10,CC(O)CN1CCC(CNCCOCC(F)(F)F)CC1 (stereo unspecified),4.91%
11,CN(C)Cc1nc(C(C)(C)NC(=O)c2cccc3ccccc23)no1,-1.8%
12,CN(CC(=O)NC(N)=O)CC1(c2ccc(Br)cc2)CC1,0.913%
13,COc1cc(OC)cc(N2CCC(NCc3ccsc3)C2=O)c1 (stereo unspecified),0.347%
14,CC(C)CC(C)N(C)Cc1nnc(-c2ccco2)o1 (stereo unspecified),6.07%
15,Cc1ccccc1CN(Cc1ccccn1)C(=O)CNS(C)(=O)=O,1.48%
16,CCC(C)(NCC(=O)NC(=O)NC)c1nccs1 (stereo unspecified),7.77%
17,O=C(NCc1ccccc1CN1CCCC1)Nc1nncs1,6.13%
18,c1cc(CNCc2ccnc(N3CCCC3)c2)c2c(c1)OCO2,3.21%
19,CCc1ncc2c(n1)CN(C(C(N)=O)c1ccccc1)CC2 (stereo unspecified),-2.35%
20,CCn1c(CN(C)C(=O)c2ccc(N(C)C)nc2)nc2ccccc21,0.0894%
21,O=C(NS(=O)(=O)c1cnn(-c2ccccc2F)c1)c1ccoc1,-5.2%
22,COC(=O)N1CCC(NC(=O)N2CCCC2c2ccsc2)CC1 (stereo unspecified),10.5%
23,Cc1nn(C)c(C)c1CC(C)NC(=O)NCc1ccn(C(C)C)n1 (stereo unspecified),-1.54%

row,Structure (SMILES),cytotoxicity at 10 µM
1,CC1C(=O)NCCN1CCOc1ccc(C#N)cc1 (stereo unspecified),2.29%
2,O=C(Nc1ccc(-c2nnc[nH]2)cc1)C1CCN1Cc1ccccc1 (stereo unspecified),9.73%
3,Cc1nc2c(c(C)c1CC(=O)Nc1ccc(Cl)cc1)c(=O)[nH]n2C,-2.85%
4,CCN(CC1CN(Cc2ncc(C)o2)CCO1)c1cccnn1 (stereo unspecified),-0.343%
5,Cn1ccnc1CNC(=O)N(CCCO)C1CCCc2ccccc21 (stereo unspecified),-6.19%
6,CCN1CC2(CC1=O)CN(C(C)=O)CCN(C(=O)NC(C)C)C2 (stereo unspecified),8.95%
7,CSCCC(=O)N1CCC(c2nnc(CN(C)CCO)n2C)CC1,0.583%
8,O=C(NCC1CCCO1)c1ccc(S(=O)(=O)NCCc2cn[nH]c2)cc1 (stereo unspecified),5.5%
9,CC(c1cccc(-c2ncccc2F)c1)N(C)C (stereo unspecified),-19.4%
10,Cc1nccn1CCC1CCCCN1C(=O)c1ccc2nonc2c1 (stereo unspecified),-6.55%
11,COc1ccc(-n2nc(C)c(C(C)=O)c2C)cc1C(N)=O,-3.41%
12,O=C1N(CCCc2ccccc2)CCCC12CCN(C(CO)CO)C2 (stereo unspecified),-4.14%
13,CC(C)c1n[nH]c(C2CN(C(=O)c3cc(Cl)c[nH]3)CCO2)n1 (stereo unspecified),-5.64%
14,Cc1ccc(NC2CCN(C(=O)c3cncnc3C)CC2)nn1,-3.04%
15,O=C(c1cscn1)N1CCCC(n2cncn2)C1 (stereo unspecified),0.301%
16,Cc1nn(C)c(N(C)C)c1CNCc1cccnc1N(C)C,1.84%
17,COc1ccc(CNC(=O)NCc2c(C)cc(C)[nH]c2=O)cc1,-3.22%
18,Cn1ccnc1N1CCN(C(=O)Cc2ccc(Cl)cc2)CC1,5.73%
19,CNC(=O)CN1CCOCC2(CCCN(Cc3ccsc3)C2)C1 (stereo unspecified),2.61%
20,Cn1cc(CN2CCc3c(CNC(=O)C4CC4)cncc3C2)cn1,-5.43%
21,O=C(N[C@@H]1CN(Cc2cccs2)[C@@H]2CCCO[C@@H]21)c1cscn1,-4.6%
22,COc1cc(C(=O)N2CC3(CCNCC3)c3cc(Cl)ccc32)ccn1,52.8%
23,COCC1CN(S(=O)(=O)N(C)C)Cc2cnn(CC3CCCC3)c21 (stereo unspecified),12.4%
